Results on 97 molecules are retold here after ChEMBL document CHEMBL4513216, “Probing the Open Global Health Chemical Diversity Library for Multistage-Active Starting Points for Next-Generation Antimalarials” (ACS Infect Dis, 2020).

SMILES strings stand for the structures.

The nature of this data set: Toxicity liver stage against HepG2, at 10uM. Details: test concentration 10 uM, cell line HepG2-A16-CD81EGFP. The settings on record: human, HepG2-A16-CD81EGFP cells; read-out: INHIBITION
It is filed as cell-based. Summed up:
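Uninfected HepG2-A16-CD81EGFP cells, 3 × 10^3 per well, 1536-well, plated on prespotted compound at 10 μM final, parasite-free screening media added to match infected plates; puromycin 10 μM positive, DMSO 0.5% negative; run in parallel with 48 h PbLuc assay at 37 °C, 5% CO2; viability by CellTiter-Glo luminescence, normalized to controls.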
Take `COc1ccc2c(c1)nc1n2[C@@H](CNC(=O)c2cccnc2)COC1`: the cytotoxicity at 10 µM is -3.74%.

Regarding `CCOCCNc1nc(C2CCCC2)nc2c1cnn2C`, the cytotoxicity at 10 µM was -11%.

Take `N#CCCN(CC1CCOC1)S(=O)(=O)c1cccc(Cl)c1` (configuration not stated): the cytotoxicity at 10 µM is 3.81%.

On to `Cn1ccnc1-c1ccc(NCc2cn3c(n2)SCC3)nn1`, for which the cytotoxicity at 10 µM is -0.641%.

Consider `O=C(CCc1ccco1)N1CCc2[nH]nc(COc3ccccc3)c2C1`, for which the cytotoxicity at 10 µM came out at 0.86%.

Regarding `COc1cncc(-n2ccnc2-c2ccc(C(=O)O)s2)c1`, the cytotoxicity at 10 µM is 0.571%.

Regarding `O=C(c1cc[nH]c(=O)c1)N1CCn2c(nnc2-c2ccccc2)C1`, the cytotoxicity at 10 µM was -4.71%.

As for `Cc1nnc(CN(C)C2CCCN(Cc3noc(C4CC4)n3)C2)o1` (configuration not stated), the cytotoxicity at 10 µM is -2.51%.

Turning to `Cc1csc(CN2CC[C@H]3C[C@H](c4nc(C)no4)O[C@@H]3C2)n1`, the cytotoxicity at 10 µM was -3.35%.

For the molecule `Cc1nn(CC(C)C)c(N(C)C)c1CNCc1cccc2c1OCO2`, the cytotoxicity at 10 µM was -10.2%.

With `CC(C)NS(=O)(=O)c1cc(C(=O)O)cc(-c2ccc3c(c2)OCO3)c1`, the cytotoxicity at 10 µM was determined as 0.873%.

For the molecule `CN(C)CC1CN(Cc2coc(-c3ccccc3)n2)CCO1` (configuration not stated), the cytotoxicity at 10 µM is -10.8%.

As for `CNC(=O)c1ccc2c(c1O)OC(C)(C)C2`, the cytotoxicity at 10 µM was -6.08%.

Turning to `FC(F)(F)c1c[nH]c(C2CCN(c3ncccn3)CC2)n1`, the cytotoxicity at 10 µM was -5.1%.

Take `CC(C)C1CCN(C(=O)NCC(=O)N(C)CC(F)(F)F)CC1`: the cytotoxicity at 10 µM was 20.7%.

Turning to `Cc1ccc2nc(C)cc(C(=O)N3C[C@H]4CCC[C@@]4(CO)C3)c2c1`, the cytotoxicity at 10 µM was 2.53%.

As to `COCCN1CCCC(c2nc(C)n3c(C)c(C)sc23)C1` (configuration not stated), the cytotoxicity at 10 µM was -21.5%.

`N#Cc1ccc(CN2CCCN(C(=O)CCn3cncn3)CC2)cc1`: the cytotoxicity at 10 µM is -12.7%.

Regarding `N#Cc1cccnc1N1CCC(Nc2ccccc2)C1` (configuration not stated), the cytotoxicity at 10 µM was -3.37%.

Regarding `CN(C)CCN1Cc2ncn(C)c2C(COCC(=O)N(C)C)C1` (configuration not stated), the cytotoxicity at 10 µM was 7.83%.

With `CCN(CC)S(=O)(=O)N1CCc2nc(C3CCNCC3)ncc2C1`, the cytotoxicity at 10 µM was -5.66%.

Consider `Cc1nc(C)n(CC2CCCN2Cc2coc(-c3cccs3)n2)n1` (configuration not stated), for which the cytotoxicity at 10 µM was -9.61%.

`CC(C)Cc1noc(CN(C)C(=O)CCNC(=O)c2ccccc2F)n1`: the cytotoxicity at 10 µM is -9.22%.

With `COCCCC(=O)Nc1[nH]nc(-c2ccncc2)c1C`, the cytotoxicity at 10 µM is -0.158%.

For `CCC(Nc1ncccn1)c1cccnc1` (configuration not stated), the cytotoxicity at 10 µM came out at 5.84%.

For `CC(C)(C)c1ncc(S(C)(=O)=O)c(C2CCCNC2)n1` (configuration not stated), the cytotoxicity at 10 µM was -12.7%.

In the case of `Cc1cccc(OCc2ccc(C(=O)N3N=CCC3(O)C(F)(F)F)o2)c1` (configuration not stated), the cytotoxicity at 10 µM worked out at 25.2%.

Regarding `CCS(=O)(=O)N1CCCC(c2ccnc(N(C)C)c2)C1` (configuration not stated), the cytotoxicity at 10 µM is -5.16%.

With `CCCn1cc(NC(=O)c2cccc3cccnc23)ccc1=O`, the cytotoxicity at 10 µM is -4.73%.

As for `Cc1noc2ncc(C(=O)N3CCCC3c3ccsc3)cc12` (configuration not stated), the cytotoxicity at 10 µM is -10.4%.

Take `CCN(Cc1c(C)nn(C)c1C)C(=O)C1COc2ccccc2C1` (configuration not stated): the cytotoxicity at 10 µM is -0.91%.

Turning to `CN(C)CCOc1ccccc1N1CCN(C(=O)C(C)(C)C#N)CC1`, the cytotoxicity at 10 µM worked out at 11.4%.

As to `CCOc1ncnc2c1CCN(C(=O)NCc1cccnc1)CC2`, the cytotoxicity at 10 µM is -127%.

With `Cc1cccc(C(=O)NCc2cccnc2N(C)C)n1`, the cytotoxicity at 10 µM was 0.72%.

Regarding `CC(C)c1ccc(NC(=O)c2ncc(C(N)=O)cc2Cl)cc1`, the cytotoxicity at 10 µM was -1.85%.

Turning to `O=C(CCNC(=O)c1ccccc1N1CCOCC1)NC1CCCC1`, the cytotoxicity at 10 µM was -17.8%.

As to `CCn1cc(CN2CCC(c3ncc(Cl)cc3S(C)(=O)=O)CC2)c(C)n1`, the cytotoxicity at 10 µM is 5.68%.

Take `Cc1cncc(C(=O)N2CCC(Cn3cc(-c4ccsc4)nn3)CC2)c1`: the cytotoxicity at 10 µM was -6.69%.

As to `N#Cc1ccc(N2CCN(c3ccc4nncn4n3)CC2)nc1`, the cytotoxicity at 10 µM is -13.3%.

As to `CN(CC(O)CO)C(=O)c1coc(COc2cccc(F)c2)n1` (configuration not stated), the cytotoxicity at 10 µM is -149%.

Consider `CCN1CCN(C(=O)CCn2cccc2)CC1`, for which the cytotoxicity at 10 µM was 7.66%.

As for `CCS(=O)(=O)c1ccccc1N1CCC(NC(=O)C2CC2)CC1`, the cytotoxicity at 10 µM is -1.58%.

As to `CC(=O)Nc1ccc(CNc2cccc(OCCF)c2)cc1`, the cytotoxicity at 10 µM was -5.35%.

As to `CCc1c(C(=O)N2CCC(CC(N)=O)CC2)cnn1C(C)(C)C`, the cytotoxicity at 10 µM was 2.2%.

For `O=C(CSc1ccccn1)N1C[C@@H]2CC[C@H]1CN(Cc1cscn1)C2`, the cytotoxicity at 10 µM amounted to 1.93%.

With `c1cncc(OCc2noc3c2CN(Cc2cccs2)CC3)c1`, the cytotoxicity at 10 µM worked out at 9.95%.

Turning to `CCOCC1CN(C(=O)Cc2ccccn2)Cc2c1cnn2CC` (configuration not stated), the cytotoxicity at 10 µM is -69.3%.

Consider `CN(C)CCN1CCOCC2(CCCN(C(=O)c3cccn3C)C2)C1` (configuration not stated), for which the cytotoxicity at 10 µM came to 4.87%.

As to `Nc1cnc(-c2cccc3ccnn23)cn1`, the cytotoxicity at 10 µM is -1.7%.

In the case of `CCn1ccnc1CN1CCCN(C(=O)Cc2ccccc2C)CC1`, the cytotoxicity at 10 µM is -1.99%.

For `CCOC(=O)CCNC(=O)c1cccc2ccc(C)nc12`, the cytotoxicity at 10 µM was -5.15%.

As for `Cc1cc(C)nc(N2CCC(C(=O)Nc3n[nH]c(CC(C)C)n3)CC2)n1`, the cytotoxicity at 10 µM was determined as 5.61%.

With `CCCc1nnc(NC(=O)NC(CCO)c2cccs2)s1` (configuration not stated), the cytotoxicity at 10 µM is -7.38%.

With `CC(C)N1CCCC(CNC(=O)c2ccnc(-n3ccnc3)c2)C1` (configuration not stated), the cytotoxicity at 10 µM is -6.23%.

Consider `O=C(CS(=O)(=O)CC1CCCCC1)NC1CCCCNC1=O` (configuration not stated), for which the cytotoxicity at 10 µM was -10.6%.

For `CC(C)NC(=O)[C@H]1C[C@@H]2[C@@H](C1)OCCN2Cc1ccccn1`, the cytotoxicity at 10 µM came out at 6.62%.

In the case of `Cc1cnn(CC2CCCCN2C(=O)CCCc2nc(C)no2)c1` (configuration not stated), the cytotoxicity at 10 µM came to 1.46%.

Take `CN1CCC(NC(=O)NCCNc2ccccn2)CC1`: the cytotoxicity at 10 µM is -1.72%.

On to `CC(C)c1cc(C(=O)NCC2CCCN(C(C)C)C2)n(C)n1` (configuration not stated), for which the cytotoxicity at 10 µM is -1.75%.

With `Cc1cnn(CCNCc2c(C)nn(C)c2Cl)c1`, the cytotoxicity at 10 µM is -15.3%.

Consider `CC(NC(=O)NCCNc1cccc(F)c1C#N)c1nccs1` (configuration not stated), for which the cytotoxicity at 10 µM was -1.84%.

With `CCNC(=O)CNC(=O)Nc1c(F)cc(F)cc1-c1ccccc1`, the cytotoxicity at 10 µM was -7.55%.

Take `O=c1[nH]c(=O)n(CC(O)c2ccccc2Cl)cc1Cl` (configuration not stated): the cytotoxicity at 10 µM came to 9.71%.

On to `CN(C)C(=O)C1CCN(C2CCN(CC3CC3)CC2)CC1`, for which the cytotoxicity at 10 µM came to 4.55%.

For `O=C(NCc1ccco1)[C@@]12CCO[C@@H]1CCN(C1CCC1)C2`, the cytotoxicity at 10 µM is 12.3%.

Take `CCC(C)[C@H](N)c1nnc(SCC(=O)Nc2ccc(C)cc2C)o1` (some centres not stated): the cytotoxicity at 10 µM is -3.32%.

Regarding `CC(NC(=O)NCC1(c2ccc(Cl)cc2)CC1)c1nncn1C` (configuration not stated), the cytotoxicity at 10 µM is -3.25%.

Consider `Cn1c(N2CCOCC2)nc2cc(C(=O)N3CCC(O)(CO)C3)ccc21` (configuration not stated), for which the cytotoxicity at 10 µM is -4.62%.

Regarding `COc1cccc(CNCc2ccc(NC(=O)NC(C)C)cc2)c1`, the cytotoxicity at 10 µM is -11.1%.

On to `NCCO[C@H]1C[C@@H](O)C12CCN(C1Cc3ccccc3C1)CC2`, for which the cytotoxicity at 10 µM turned out to be 20.7%.

With `CS(=O)(=O)N1CC2(CCN(CC3CCCCC3)C2)Cc2ccccc21` (configuration not stated), the cytotoxicity at 10 µM turned out to be 23.3%.

Take `Cc1cc(CNCC2(O)CCCN(CCCc3ccccc3)C2=O)n[nH]1` (configuration not stated): the cytotoxicity at 10 µM was -2.4%.

Take `Cc1ccc(S(=O)(=O)N(C)CC(C)O)c(F)c1` (configuration not stated): the cytotoxicity at 10 µM was -11.4%.

For the molecule `c1cnnc(N2CCCC2CNCc2noc(C3CC3)n2)c1` (configuration not stated), the cytotoxicity at 10 µM is -7.45%.

Take `COc1cc(C(C)NCc2cscn2)ccc1SC(F)F` (configuration not stated): the cytotoxicity at 10 µM was found to be 0.762%.

`O=c1c2sccc2nc2n1CCN(Cc1cc(F)ccc1F)CC2`: the cytotoxicity at 10 µM is -21.8%.

As to `Cn1ccnc1CN1CCN(Cc2ccncc2)[C@@H]2CS(=O)(=O)C[C@@H]21`, the cytotoxicity at 10 µM is 1.5%.

For `N#Cc1cccc(Oc2ccc(CN3CCCC3)cc2Cl)n1`, the cytotoxicity at 10 µM was -16%.

Take `CC(=O)c1ccc(C(=O)NCCCOC(C)c2ccccc2)s1` (configuration not stated): the cytotoxicity at 10 µM was -14.1%.

`CCOCC(=O)NC1(c2cccc(Cl)c2)CC1`: the cytotoxicity at 10 µM was determined as 3%.

As for `CN1CCN(C[C@@H]2OC[C@H]3CN(Cc4ccncc4)CC[C@H]32)CC1`, the cytotoxicity at 10 µM worked out at 1.96%.

Consider `Cc1ccccc1-c1cncc(C2CCN(S(=O)(=O)N(C)C)CC2)n1`, for which the cytotoxicity at 10 µM came to 0.0706%.

Consider `COC[C@H]1CCC[C@]12CN(C(=O)NCc1ccccc1)CCO2`, for which the cytotoxicity at 10 µM was -11.6%.

Regarding `COc1cc2c(c(OC)c1OC)CCN(CCN1CCCCC1)CC2`, the cytotoxicity at 10 µM was -15.7%.

As to `CCc1nccn1CCCNC(=O)CN1CCN(c2ncccn2)CC1`, the cytotoxicity at 10 µM was -7.54%.

For `Cc1nc(N2CCCC2)nc2c1CCN(C(=O)CC1CC1)CC2`, the cytotoxicity at 10 µM is -9.6%.

As to `CCc1ccc(C(=O)N2CCC3(CCC(=O)N(CCN(C)C)C3)CC2)[nH]1`, the cytotoxicity at 10 µM stood at 5.96%.

For the molecule `Cc1noc(C(C)C)c1C(=O)NCc1ccc(N(C)C)c(F)c1`, the cytotoxicity at 10 µM was determined as 1.17%.

For the molecule `CCC1CN(CCCO)c2ccccc2O1` (configuration not stated), the cytotoxicity at 10 µM was -7.24%.

On to `c1ccc(CN2CCC3(CC2)CC(Oc2cccnc2)C3)nc1`, for which the cytotoxicity at 10 µM is -111%.

Consider `NS(=O)(=O)c1ccc(NCc2ccccc2F)cc1C(F)(F)F`, for which the cytotoxicity at 10 µM was -10.2%.

For the molecule `c1ccc2[nH]c(C3CCN(Cc4nnc(C5CC5)o4)CC3)nc2c1`, the cytotoxicity at 10 µM was 0.152%.

Regarding `CC(CC(=O)N1CCC(c2nnc3n2CCC3)CC1)n1cccc1` (configuration not stated), the cytotoxicity at 10 µM is 8.11%.

For `O=C(O)C1(Cc2ccccc2Cl)CCN(c2ncnc3[nH]ccc23)CC1`, the cytotoxicity at 10 µM stood at 11%.

As to `Cc1noc(C)c1CN1C[C@@H](NC(=O)N(C)C)[C@H](C(C)C)C1`, the cytotoxicity at 10 µM was found to be 5.35%.

For `COc1cc(NCC(=O)NC(C)(C#N)C(C)C)cc(OC)c1OC` (configuration not stated), the cytotoxicity at 10 µM was -7.33%.

In the case of `CS(=O)(=O)c1ncc(CN2CCCC(C(N)=O)C2)n1CC1CCCCC1` (configuration not stated), the cytotoxicity at 10 µM was -2.35%.
